Source: article PMC6893910 (ACS chemical biology, 2019)
Entries after “also recorded” stand apart in the source; their conditions may differ. One block for each compound: values may come before it.

Columns and labels:
[1] = tested on: acetylation level of α-tubulin; test: Acetyl-α-tubulin; format: cell-based; conditions: HEK 293T cells, 6 hrs
Outline: (§1)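 HEK 293T cells were treated with test compound for 6 hrs. Acetyl-α-tubulin (K40) and acetyl-histone H3 were both detected by immunoblot of the treated cells.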

[2] = tested on: acetylation level of histone H3; test: Acetyl-histone H3 immunoblot in HEK 293T cells; format: cell-based; conditions: 6 hrs
Outline: as §1

HDAC11 [3] = molecular target: T1, HDAC11 (Homo sapiens, UniProt Q96DB2); test: HPLC-based HDAC11 assay with myristoyl-H3K9 peptide; format: biochemical
T1 sequence (Q96DB2 1-347): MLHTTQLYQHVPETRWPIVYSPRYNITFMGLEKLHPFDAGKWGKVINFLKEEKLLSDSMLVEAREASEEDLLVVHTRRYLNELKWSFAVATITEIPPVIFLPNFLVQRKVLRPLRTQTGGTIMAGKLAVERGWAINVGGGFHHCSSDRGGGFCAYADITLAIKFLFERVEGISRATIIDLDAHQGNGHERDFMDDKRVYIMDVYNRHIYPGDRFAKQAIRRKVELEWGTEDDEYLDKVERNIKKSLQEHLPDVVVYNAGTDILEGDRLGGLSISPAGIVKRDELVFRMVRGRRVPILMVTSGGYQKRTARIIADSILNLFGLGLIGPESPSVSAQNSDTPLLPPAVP

HDAC11 [4] = molecular target: T1, HDAC11; test: HDAC11 demyristoylation of myristoyl-SHMT2 peptide in vitro; format: biochemical; conditions: read-out: IC50 against HDAC11; myristoyl-SHMT2 peptide substrate
HDAC1 = HDAC1 (Homo sapiens, UniProt Q13547); test: In vitro selectivity assay with acyl-H3K9 peptide, HDAC1; format: biochemical; conditions: at 100 μM
HDAC8 = molecular target: T2, HDAC8 (Homo sapiens, UniProt Q9BY41); test: In vitro selectivity assay with acyl-H3K9 peptide, HDAC8; format: biochemical; conditions: at 100 μM
T2 sequence (Q9BY41 1-377): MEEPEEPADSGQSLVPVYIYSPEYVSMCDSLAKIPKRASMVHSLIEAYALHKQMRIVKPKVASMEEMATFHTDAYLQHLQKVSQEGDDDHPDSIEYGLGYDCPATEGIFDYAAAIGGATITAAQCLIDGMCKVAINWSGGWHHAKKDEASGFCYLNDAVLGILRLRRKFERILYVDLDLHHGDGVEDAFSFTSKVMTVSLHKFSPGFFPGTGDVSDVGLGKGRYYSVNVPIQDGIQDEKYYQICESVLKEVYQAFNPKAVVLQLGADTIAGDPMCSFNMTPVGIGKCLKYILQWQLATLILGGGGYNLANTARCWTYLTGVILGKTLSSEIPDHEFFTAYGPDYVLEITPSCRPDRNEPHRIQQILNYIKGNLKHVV

HDAC4 = HDAC4 (Homo sapiens, UniProt P56524); test: In vitro selectivity assay with acyl-H3K9 peptide, HDAC4; format: biochemical; conditions: at 100 μM
SIRT1 = molecular target: T3, SIRT1 (Homo sapiens, UniProt Q96EB6); test: In vitro selectivity assay with acyl-H3K9 peptide, SIRT1; format: biochemical; conditions: at 100 μM
T3 sequence (Q96EB6 1-747): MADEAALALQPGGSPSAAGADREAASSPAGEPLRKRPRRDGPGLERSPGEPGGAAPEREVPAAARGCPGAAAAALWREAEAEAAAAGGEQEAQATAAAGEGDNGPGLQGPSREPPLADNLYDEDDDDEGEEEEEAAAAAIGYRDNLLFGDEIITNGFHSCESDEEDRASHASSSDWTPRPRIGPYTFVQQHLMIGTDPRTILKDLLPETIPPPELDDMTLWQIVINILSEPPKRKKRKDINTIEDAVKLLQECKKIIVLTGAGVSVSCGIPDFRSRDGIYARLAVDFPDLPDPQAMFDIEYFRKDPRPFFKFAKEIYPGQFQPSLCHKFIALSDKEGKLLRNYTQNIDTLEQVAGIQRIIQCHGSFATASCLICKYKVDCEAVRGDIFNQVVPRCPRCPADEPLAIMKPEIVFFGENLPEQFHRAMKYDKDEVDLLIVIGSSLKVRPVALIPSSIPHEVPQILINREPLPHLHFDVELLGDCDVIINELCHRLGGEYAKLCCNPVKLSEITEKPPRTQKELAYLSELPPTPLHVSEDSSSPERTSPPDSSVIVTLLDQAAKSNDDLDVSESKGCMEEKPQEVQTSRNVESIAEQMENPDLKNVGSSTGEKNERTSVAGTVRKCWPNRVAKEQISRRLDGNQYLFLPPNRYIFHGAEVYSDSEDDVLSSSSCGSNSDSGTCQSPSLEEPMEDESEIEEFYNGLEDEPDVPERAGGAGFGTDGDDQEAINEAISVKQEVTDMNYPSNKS

SIRT2 = molecular target: T4, SIRT2 (Homo sapiens, UniProt Q8IXJ6); test: In vitro selectivity assay with acyl-H3K9 peptide, SIRT2; format: biochemical; conditions: at 100 μM
T4 sequence (Q8IXJ6 1-389): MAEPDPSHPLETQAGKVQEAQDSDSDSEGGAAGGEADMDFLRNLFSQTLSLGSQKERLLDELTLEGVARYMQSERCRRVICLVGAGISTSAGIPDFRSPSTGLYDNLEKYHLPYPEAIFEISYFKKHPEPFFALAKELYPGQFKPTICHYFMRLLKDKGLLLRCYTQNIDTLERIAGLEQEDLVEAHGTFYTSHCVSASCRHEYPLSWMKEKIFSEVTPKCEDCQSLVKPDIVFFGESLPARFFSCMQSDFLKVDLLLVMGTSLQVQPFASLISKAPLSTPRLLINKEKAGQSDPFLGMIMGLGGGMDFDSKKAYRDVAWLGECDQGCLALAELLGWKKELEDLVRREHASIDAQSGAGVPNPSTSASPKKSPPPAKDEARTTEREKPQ

SIRT3 = molecular target: T5, SIRT3 (Homo sapiens, UniProt Q9NTG7); test: In vitro selectivity assay with acyl-H3K9 peptide, SIRT3; format: biochemical; conditions: at 100 μM
T5 sequence (Q9NTG7 1-399): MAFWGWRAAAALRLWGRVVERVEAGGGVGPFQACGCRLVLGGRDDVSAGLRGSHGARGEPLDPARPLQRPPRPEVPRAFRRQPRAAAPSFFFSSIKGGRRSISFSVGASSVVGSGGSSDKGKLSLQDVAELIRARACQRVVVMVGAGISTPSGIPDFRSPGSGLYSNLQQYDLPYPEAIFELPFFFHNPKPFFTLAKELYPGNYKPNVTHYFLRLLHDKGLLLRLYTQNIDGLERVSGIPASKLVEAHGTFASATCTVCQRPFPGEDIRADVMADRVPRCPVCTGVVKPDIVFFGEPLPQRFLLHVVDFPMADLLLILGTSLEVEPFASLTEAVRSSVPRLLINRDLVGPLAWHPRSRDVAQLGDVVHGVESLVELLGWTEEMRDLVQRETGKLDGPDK

SIRT6 = SIRT6 (Homo sapiens, UniProt Q8N6T7); test: In vitro selectivity assay with acyl-H3K9 peptide, SIRT6; format: biochemical; conditions: at 100 μM
[5] = LC-MS based detection of compound in cell lysate; format: in vitro ADME; conditions: LC-MS based assay
[6] = myristoyl-H3K9 peptide substrate, HPLC assay

Chain of SIRT6 (Q8N6T7 whole entry, species assumed): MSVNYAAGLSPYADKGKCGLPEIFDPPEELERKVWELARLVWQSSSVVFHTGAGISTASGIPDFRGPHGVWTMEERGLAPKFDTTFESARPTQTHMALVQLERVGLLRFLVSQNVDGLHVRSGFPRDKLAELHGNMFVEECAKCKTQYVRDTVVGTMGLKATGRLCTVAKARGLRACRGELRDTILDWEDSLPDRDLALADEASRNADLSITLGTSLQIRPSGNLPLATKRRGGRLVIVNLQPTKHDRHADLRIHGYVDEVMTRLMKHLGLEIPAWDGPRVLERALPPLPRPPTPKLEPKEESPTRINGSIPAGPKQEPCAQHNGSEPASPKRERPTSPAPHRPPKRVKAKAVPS
Chain of HDAC1 (Q13547 whole entry, species assumed): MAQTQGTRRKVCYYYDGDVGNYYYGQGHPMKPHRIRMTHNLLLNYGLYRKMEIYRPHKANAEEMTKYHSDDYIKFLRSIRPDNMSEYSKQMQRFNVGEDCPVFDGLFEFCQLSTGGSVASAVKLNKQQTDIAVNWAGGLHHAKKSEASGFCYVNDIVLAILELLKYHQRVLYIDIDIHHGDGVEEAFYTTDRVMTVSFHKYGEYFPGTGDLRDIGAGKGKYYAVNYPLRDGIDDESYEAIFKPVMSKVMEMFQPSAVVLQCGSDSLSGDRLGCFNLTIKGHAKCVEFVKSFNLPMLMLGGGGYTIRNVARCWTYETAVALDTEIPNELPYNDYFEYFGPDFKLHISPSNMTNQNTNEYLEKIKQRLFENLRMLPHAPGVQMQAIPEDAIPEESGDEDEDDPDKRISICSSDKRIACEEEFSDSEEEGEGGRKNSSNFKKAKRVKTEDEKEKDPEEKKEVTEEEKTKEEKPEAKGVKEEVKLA
Chain of HDAC4 (P56524 whole entry, species assumed): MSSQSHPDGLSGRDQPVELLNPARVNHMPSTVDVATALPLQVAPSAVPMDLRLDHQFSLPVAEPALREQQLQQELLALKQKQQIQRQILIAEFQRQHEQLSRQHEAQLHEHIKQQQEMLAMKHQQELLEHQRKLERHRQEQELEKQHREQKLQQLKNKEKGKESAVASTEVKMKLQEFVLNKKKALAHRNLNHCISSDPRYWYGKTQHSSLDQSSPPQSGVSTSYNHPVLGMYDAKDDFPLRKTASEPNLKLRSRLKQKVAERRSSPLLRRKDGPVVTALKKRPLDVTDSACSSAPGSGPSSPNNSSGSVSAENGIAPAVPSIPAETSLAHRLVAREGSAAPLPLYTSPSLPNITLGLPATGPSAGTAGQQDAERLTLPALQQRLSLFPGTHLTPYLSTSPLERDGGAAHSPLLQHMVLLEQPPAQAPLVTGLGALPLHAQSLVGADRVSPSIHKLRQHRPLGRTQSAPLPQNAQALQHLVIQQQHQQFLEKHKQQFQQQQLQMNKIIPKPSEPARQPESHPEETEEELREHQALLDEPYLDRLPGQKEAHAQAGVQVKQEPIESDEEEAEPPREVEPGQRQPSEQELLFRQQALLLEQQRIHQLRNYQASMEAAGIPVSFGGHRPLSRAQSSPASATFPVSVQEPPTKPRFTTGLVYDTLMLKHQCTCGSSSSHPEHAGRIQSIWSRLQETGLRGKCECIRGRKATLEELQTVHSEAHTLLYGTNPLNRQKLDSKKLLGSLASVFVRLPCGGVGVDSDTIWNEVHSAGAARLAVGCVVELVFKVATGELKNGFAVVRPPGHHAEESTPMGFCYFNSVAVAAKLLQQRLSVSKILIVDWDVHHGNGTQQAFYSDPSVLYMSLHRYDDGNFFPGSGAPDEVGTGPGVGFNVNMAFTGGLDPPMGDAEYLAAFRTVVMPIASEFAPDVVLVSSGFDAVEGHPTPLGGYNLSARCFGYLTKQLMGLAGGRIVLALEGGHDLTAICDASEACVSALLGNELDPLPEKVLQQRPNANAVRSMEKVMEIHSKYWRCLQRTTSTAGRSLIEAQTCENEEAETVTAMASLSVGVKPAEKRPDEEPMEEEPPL

SMILES: CC1(C)c2cccc(C(=O)NO)c2CN1c1cnc(C(F)(F)F)cn1 [FT895]
- acetylation level of α-tubulin ([1]; up to 50 μM): did not affect
- acetylation level of histone H3 ([2]; up to 50 μM): did not affect

SMILES: O=C(CCCCCCC(=O)Nc1ccccc1)NO [SAHA, Vorinostat]
- HDAC11 inhibition (in words) (HDAC11 [3]; [6]): Neither SAHA or UF010 could inhibit HDAC11
- acetylation level of α-tubulin ([1]; at 1 μM): significantly increased
- acetylation level of histone H3 ([2]; at 1 μM): significantly increased

SMILES: CCCCCCCCCCCCCCCCNNC(=O)c1cccs1 [SIS17]
- IC50 (HDAC11 [3]; read-out: IC50 against HDAC11, myristoyl-H3K9 peptide substrate, HPLC assay): 830 nM
- IC50 (HDAC11 [4]): 270 nM
- HDAC1 inhibition (HDAC1): did not show significant inhibition
- HDAC8 inhibition (HDAC8): did not show significant inhibition
- HDAC4 inhibition (HDAC4): did not show significant inhibition
- SIRT1 inhibition (SIRT1): did not show significant inhibition
- SIRT2 inhibition (SIRT2): did not show significant inhibition
- SIRT3 inhibition (SIRT3): did not show significant inhibition
- SIRT6 inhibition (SIRT6): did not show significant inhibition
- acetylation level of α-tubulin ([1]; up to 50 μM): did not affect
- acetylation level of histone H3 ([2]; up to 50 μM): did not affect
- detection of compound in cell lysate [5]: could readily detect

SMILES: CCCCNNC(=O)c1ccc(Br)cc1 [UF010]
- HDAC11 inhibition (in words) (HDAC11 [3]; [6]): Neither SAHA or UF010 could inhibit HDAC11; also recorded: did not inhibit HDAC11

- HDAC11 inhibition (HDAC11 [3]; at 10 μM): no inhibition
SMILES: CCCCCCCCCCCCCCCC(=O)O [palmitic acid]
